This passage reports Ki and inhibition results from ChEMBL document CHEMBL1132980, “1,2,4-Triazolo[4,3-a]quinoxalin-1-one: a versatile tool for the synthesis of potent and selective adenosine receptor antagonists” (J Med Chem, 2000).

Experiment [1] deals with T1, Adenosine receptor A3 (Homo sapiens, UniProt P0DMS8).
T1 sequence (P0DMS8 whole entry): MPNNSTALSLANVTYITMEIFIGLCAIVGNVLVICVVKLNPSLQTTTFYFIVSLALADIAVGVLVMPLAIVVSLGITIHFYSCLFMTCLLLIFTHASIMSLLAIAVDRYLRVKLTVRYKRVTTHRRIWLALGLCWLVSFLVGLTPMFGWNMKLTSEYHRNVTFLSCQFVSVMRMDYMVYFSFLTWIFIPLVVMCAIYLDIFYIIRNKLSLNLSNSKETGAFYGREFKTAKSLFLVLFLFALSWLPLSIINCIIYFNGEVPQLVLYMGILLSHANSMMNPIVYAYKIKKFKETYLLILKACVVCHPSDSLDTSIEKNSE
In words: Binding affinity towards human adenosine A3 receptor expressed in HEK293 cells in presence of [125I]-AB-MECA at a concentration of 1 uM. The experiment is classed as cell-based.

The subject of experiment [2] is Adenosine receptor A2a (Bos taurus). Kind of experiment: Binding affinity towards adenosine A2A receptor of bovine striatal membrane in presence of [3H]-CGS- at a concentration of 20 uM.
The target in experiment [3] is T2, Adenosine receptor A1 (Bos taurus, UniProt P28190).
T2 sequence (P28190 whole entry): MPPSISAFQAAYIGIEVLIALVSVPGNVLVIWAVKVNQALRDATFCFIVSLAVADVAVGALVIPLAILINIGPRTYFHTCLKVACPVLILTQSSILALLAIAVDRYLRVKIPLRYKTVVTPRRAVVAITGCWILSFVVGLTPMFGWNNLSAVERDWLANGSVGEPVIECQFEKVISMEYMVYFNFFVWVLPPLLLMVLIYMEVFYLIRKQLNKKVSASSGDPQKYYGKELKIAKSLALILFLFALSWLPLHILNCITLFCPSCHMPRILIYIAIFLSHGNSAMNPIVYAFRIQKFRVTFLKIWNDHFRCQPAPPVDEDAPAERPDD
In words: Binding affinity towards adenosine A1 receptor of bovine brain membrane in presence of [3H]CHA at a concentration of 20 uM. In short, it runs like this:
(§1)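 Compounds dissolved in DMSO (2% in buffer), with blank runs for solvent effect. Membrane protein measured after solubilization in 0.75 N NaOH against a BSA standard.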

The target of experiment [4] is T3, Adenosine receptor A1 (Bos taurus) (UniProt P28190).
T3 sequence (whole entry): T2 sequence (P28190 whole entry)
Kind of experiment: Binding affinity towards Adenosine A1 receptor of bovine brain membrane using [3H]-CHA at 20 uM. In short, it runs like this:
as §1

Experiment [5] concerns the target T4, Adenosine receptor A3 (Homo sapiens) (UniProt P0DMS8).
T4 sequence (whole entry): T1 sequence (P0DMS8 whole entry)
In words: Binding affinity towards human Adenosine A3 receptor expressed in HEK293 cells using [125I]AB-MECA at 1 uM. Type of experiment: cell-based.

Experiment [6] concerns the target T2, Adenosine receptor A1. Kind of experiment: Binding affinity towards adenosine A1 receptor of bovine brain membrane using [3H]-CHA at 20 uM.
Experiment [7] concerns the target T1, Adenosine receptor A3. In words: Binding affinity towards human adenosine A3 receptor expressed in HEK293 cells using [125I]AB-MECA at 1 uM. Type of experiment: cell-based.
Experiment [8] deals with Adenosine receptor A2a (Bos taurus). Kind of experiment: Binding affinity towards Adenosine A2A receptor of bovine striatal membrane using [3H]-CGS- at 20 uM.
Experiment [9] has as its system Adenosine receptor A2a (Bos taurus). In words: Binding affinity towards adenosine A2A receptor of bovine striatal membrane in presence of [3H]-CGS-.

What is called Ki is a dissociation constant, usually derived from enzyme kinetics or from competition with a known ligand. The term inhibition denotes the relative decrease from the control value, in per cent. As to `Nc1nc2ccccc2n2c(=O)n(-c3ccc(Cl)cc3)nc12`, the inhibition constant (Ki) on Adenosine receptor A3 [1] is 329 nM; at Adenosine receptor A1 [3], 426 nM. Moreover, the inhibition in experiment [2] was found to be 37%.
For `O=c1[nH]c2ccccc2n2c(=O)n(-c3cccc(F)c3)nc12`, the Ki on Adenosine receptor A3 [1] came out at 63 nM; at Adenosine receptor A1 [3], 200 nM. Moreover, the inhibition in experiment [2] is 20%.
Consider `Cn1c(=O)c2nn(-c3ccc(Cl)cc3)c(=O)n2c2ccccc21`, for which the inhibition in [4] was 29%; in experiment [2] it was 8%. Also, at Adenosine receptor A3 [1], the Ki amounted to 137 nM.
Take `CCC(=O)Nc1nc2ccccc2n2c(=O)n(-c3ccccc3)nc12`: the Ki at Adenosine receptor A3 [1] turned out to be 15.8 nM; on Adenosine receptor A1 [3], 9.3 nM.
Take `Cc1cccc(-n2nc3c(NC4CCCCC4)nc4ccccc4n3c2=O)c1`: the Ki at Adenosine receptor A3 [1] was 548 nM; on Adenosine receptor A1 [3] it was 4.2 nM. For the same molecule, the inhibition in experiment [2] was found to be 41%.
The matching figures for `O=c1n(-c2ccccc2)nc2c(NCCc3ccccc3)nc3ccccc3n12`: 201 nM, 4.8 nM and 59%.
As for `Cc1cccc(-n2nc3c(NC4CCCC4)nc4ccccc4n3c2=O)c1`, on Adenosine receptor A3 [1], the Ki came out at 27.5 nM.
`O=c1[nH]c2ccccc2n2c(=O)n(-c3ccc(Cl)cc3)nc12`: the figures for the inhibition constant Ki at Adenosine receptor A3 [1] and at Adenosine receptor A1 [3] were 114 nM and 1020 nM, respectively.
Regarding `C#CCn1c(=O)c2nn(-c3ccccc3)c(=O)n2c2ccccc21`, on Adenosine receptor A3 [1], the inhibitory constant (Ki) is 479 nM.
As to `O=c1n(-c2ccccc2)nc2c(NC3CCCCC3)nc3ccccc3n12`, the Ki on Adenosine receptor A3 [1] was 506 nM; on Adenosine receptor A1 [3], 1.43 nM.
The matching figures for `CC(=O)Nc1nc2ccccc2n2c(=O)n(-c3ccccc3)nc12`: 2 nM and 4.3 nM.
On to `O=c1n(-c2ccccc2)nc2c(NCc3ccccc3)nc3ccccc3n12`, for which the Ki on Adenosine receptor A3 [1] was determined as 1700 nM; at Adenosine receptor A1 [3], 55 nM. In addition, the inhibition in experiment [2] is 59%.
Turning to `Nc1nc2ccccc2n2c(=O)n(-c3ccccc3)nc12`, the inhibition in experiment [5] was 36%.
Take `Cn1c(=O)c2[nH]c(C3CCCC3)nc2n(C)c1=O` [8-CYCLOPENTYLTHEOPHYLLINE]: the Ki stood at 0.5 nM on Adenosine receptor A1 [6] and 1300 nM at Adenosine receptor A3 [7].
For the molecule `O=c1n(-c2ccccc2)nc2c(NCCCc3ccccc3)nc3ccccc3n12`, the values for the inhibition constant Ki on Adenosine receptor A3 [1] and at Adenosine receptor A1 [3] were 40.9 nM and 17.9 nM, respectively. The inhibition in [2] stood at 61%.
Take `O=c1n(-c2ccccc2)nc2c(NCC(c3ccccc3)c3ccccc3)nc3ccccc3n12`: the values for the inhibitory constant (Ki) on Adenosine receptor A1 [6] and at Adenosine receptor A3 [7] were 54 nM and 1020 nM, respectively.
As for `COc1ccc(NC(=O)Nc2nc3ccccc3n3c(=O)n(-c4ccccc4)nc23)cc1`, the results for the Ki on Adenosine receptor A3 [1] and on Adenosine receptor A1 [3] were 960 nM and 2600 nM, respectively.
For the molecule `O=C(Nc1nc2ccccc2n2c(=O)n(-c3ccccc3)nc12)c1ccccc1`, the Ki turned out to be 1.47 nM at Adenosine receptor A3 [1] and 89.6 nM at Adenosine receptor A1 [3]. For the same molecule, the inhibition in [2] worked out at 53%.
The matching figures for `Cc1cccc(-n2nc3c(=O)[nH]c4ccccc4n3c2=O)c1`: 91 nM, 436 nM and 5%.
Consider `O=c1n(-c2cccc(F)c2)nc2c(NC3CCCCC3)nc3ccccc3n12`, for which the figures for the Ki (on Adenosine receptor A3 [1]; in experiment [8]; at Adenosine receptor A1 [3]) were 44.2 nM, 66 nM and 4.9 nM, respectively.
As for `O=C(Nc1ccccc1)Nc1nc2ccccc2n2c(=O)n(-c3ccccc3)nc12`, at Adenosine receptor A3 [1], the inhibition constant Ki was 276 nM.
As for `Cc1cccc(-n2nc3c(N)nc4ccccc4n3c2=O)c1`, the results for the Ki on Adenosine receptor A3 [1] and at Adenosine receptor A1 [3] were 28.5 nM and 20 nM, respectively.
In the case of `O=C(Cc1ccccc1)Nc1nc2ccccc2n2c(=O)n(-c3ccccc3)nc12`, the Ki on Adenosine receptor A3 [1] turned out to be 3.75 nM; at Adenosine receptor A1 [3] it was 6.3 nM. In addition, the inhibition in [2] came to 62%.
Take `Nc1nc2ccccc2n2c(=O)n(-c3cccc(F)c3)nc12`: the Ki at Adenosine receptor A3 [1] is 157 nM; on Adenosine receptor A1 [3], 28.5 nM.
In the same order, the values of `COc1ccc(-n2nc3c(N)nc4ccccc4n3c2=O)cc1` are 45.3 nM and 312 nM.
With `O=c1n(-c2ccc(Cl)cc2)nc2c(NC3CCCCC3)nc3ccccc3n12`, the Ki came out at 56.1 nM at Adenosine receptor A3 [1] and 80.1 nM on Adenosine receptor A1 [3]. Further, the inhibition in experiment [2] is 0%.
Regarding `O=c1n(-c2ccccc2)nc2c(NC3CCCC3)nc3ccccc3n12`, the figures for the Ki on Adenosine receptor A3 [1] and at Adenosine receptor A1 [3] were 55.4 nM and 0.42 nM, respectively.
Consider `O=c1n(-c2cccc(F)c2)nc2c(NC3CCCC3)nc3ccccc3n12`, for which the Ki on Adenosine receptor A3 [1] turned out to be 173 nM; on Adenosine receptor A1 [3], 1.1 nM; in experiment [9] it was 148 nM.
On to `O=c1[nH]c2ccccc2n2c(=O)n(-c3ccccc3)nc12`, for which the inhibition constant (Ki) on Adenosine receptor A3 [1] was 80 nM; on Adenosine receptor A1 [3], 515 nM. The inhibition in experiment [2] is 64%.
In the same order, the values of `Cn1c(=O)c2nn(-c3ccccc3)c(=O)n2c2ccccc21` are 36.6 nM, 309 nM and 53%.
`Cc1ccc(-n2nc3c(=O)n(C)c4ccccc4n3c2=O)cc1`: the values for the inhibition in experiment [4] and in [2] were 22% and 0%, respectively. Also, the Ki at Adenosine receptor A3 [1] came out at 504 nM.
Take `COc1ccc(-n2nc3c(=O)[nH]c4ccccc4n3c2=O)cc1`: the Ki was determined as 16 nM on Adenosine receptor A3 [1] and 934 nM at Adenosine receptor A1 [3].
`Nc1nc2c(NCc3ccccc3)cccc2n2c(=O)n(-c3ccccc3)nc12` yielded an inhibition in experiment [5] of 30%. The Ki in [8] was determined as 6.5 nM; on Adenosine receptor A1 [3], 730 nM.
As for `CCCn1c(=O)c2nn(-c3ccccc3)c(=O)n2c2ccccc21`, the results for the Ki at Adenosine receptor A3 [1] and at Adenosine receptor A1 [3] were 1250 nM and 406 nM, respectively. In [2], the inhibition came out at 44%.
Regarding `Cc1ccc(N2CN3C(=N2)C(=O)Nc2ccccc23)cc1`, the inhibition in experiment [4] worked out at 48%. For the same molecule, the Ki on Adenosine receptor A3 [1] worked out at 197 nM.
Regarding `Cc1ccc(-n2nc3c(=O)[nH]c4ccccc4n3c2=O)cc1`, the inhibitory constant (Ki) at Adenosine receptor A3 [1] came out at 25 nM; on Adenosine receptor A1 [3], 155 nM. For the same molecule, the inhibition in experiment [2] came out at 0%.
As for `Nc1cccc2c1nc(N)c1nn(-c3ccccc3)c(=O)n12`, the inhibition in experiment [5] stood at 54%.
In the case of `Cc1ccc(-n2nc3c(N)nc4ccccc4n3c2=O)cc1`, the Ki at Adenosine receptor A3 [1] came out at 48.3 nM.
